Only some compounds are listed: those with a hit (about 29% of all), similar ones and a draw of the others.
E coli WT exp: growth inhibitors of wild-type E. coli, primary screen, strain BW25113, expanded library, OD600. growth inhibition, % at 100 µM. AID 710, 2007. OD600 absorbance. 98,000 tested, 0.15% active;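 active = growth inhibition above about 50% at one test dose, limit read from the data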;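 also: growth measured after 20 h incubation at 37 °C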
CYP2C19 inh: blockers of cytochrome P450 2C19 activity – biochemical, luminescence, ADME assay, primary screen. P33261. CYP2C19 Supersomes, luciferin-H EGE luminescence, 30 min. inhibition, % at 5 µM. 96,000 tested, 21% active. AID 778, 2007;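 active = CYP2C19 inhibition above a set limit at 5 µM in the primary screen, cut at about 50% in these data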;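 also: plate controls were negative control wells for no effect and 2.5 mM tranylcypromine positive control for full effect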
Target sequence (P33261 whole entry, looked up): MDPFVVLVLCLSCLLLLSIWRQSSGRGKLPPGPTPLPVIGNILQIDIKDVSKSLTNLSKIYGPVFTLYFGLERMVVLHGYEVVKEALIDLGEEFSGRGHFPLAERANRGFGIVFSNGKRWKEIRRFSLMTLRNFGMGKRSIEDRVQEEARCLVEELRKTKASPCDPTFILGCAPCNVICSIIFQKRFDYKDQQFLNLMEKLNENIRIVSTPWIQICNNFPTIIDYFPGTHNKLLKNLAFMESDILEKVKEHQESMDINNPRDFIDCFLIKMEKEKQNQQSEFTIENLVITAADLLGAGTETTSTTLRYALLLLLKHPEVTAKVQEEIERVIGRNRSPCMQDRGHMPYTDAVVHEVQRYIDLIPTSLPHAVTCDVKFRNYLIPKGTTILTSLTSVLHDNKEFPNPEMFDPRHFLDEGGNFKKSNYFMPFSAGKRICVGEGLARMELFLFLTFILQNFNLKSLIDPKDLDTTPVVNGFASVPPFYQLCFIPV
CYP2C19 activ: human CYP2C19 activators, primary screen, biochemical, luminescence | Cytochrome P450 2C19 (Homo sapiens), P33261 | recombinant CYP2C19, luciferin-H EGE luminescence; stronger effect = higher value; 0 = fully inhibited enzyme, 1 = untreated enzyme | activation factor at 5 µM | 96,000 tested, under 10 active;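 active = activation factor of at least 2 at 5 µM in the primary screen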;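 also: 0 = wells with 2.5 mM tranylcypromine and 1 = vehicle-only wells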
CYP2C9 activ: human CYP2C9 activators, primary screen, biochemical, luminescence; recombinant CYP2C9, luciferin-H conversion; stronger effect = higher value; factor 1 = untreated enzyme, 0 = blocked; Cytochrome P450 2C9 (Homo sapiens), P11712; activation factor at 5 µM; 96,000 tested, 1.4% active;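 active = activation factor of 2 or more for CYP2C9 at a 5 µM dose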;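 also: 0 = sulfaphenazole-blocked wells and 1 = vehicle-only wells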
CYP2C9 inhib: blockers of cytochrome P450 2C9 activity – biochemical, luminescence, ADME assay, primary screen; 96,000 tested, 20% active; P11712; CYP2C9 Supersomes, luciferin-H conversion; inhibition, % at 5 µM;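 active = blocking of liver enzyme CYP2C9 beyond about 50% at 5 µM, limit read from the data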
tolC growth inh: growth inhibitors of E. coli tolC mutant, primary screen, strain BW25113 ΔtolC::kan, 384-well; growth inhibition, % at 10 µM (by protocol); OD615; AID 573, 2007; 65,000 tested, 2.2% active;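 active = growth inhibition at or above a cutoff equal to the mean over every tested compound plus 3 SD, cut at about 60% in these data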;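 also: growth measured after 20 h incubation at 37 °C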
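Assay system: tolC-deleted E. coli BW25113. Medium: kanamycin-containing LB broth (50 µg/mL). Dosing: 10 µM final, single dose. Timing: bacterial growth with compound for 20 h at 37 °C. Detection: A615 absorbance measurement. Read-out basis: growth inhibition in percent.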
* hit, by the source's call; . = not tested or not shown.

SMILES	E coli WT exp	CYP2C19 inh	CYP2C19 activ	CYP2C9 activ	CYP2C9 inhib	tolC growth inh
Nn1c(Cc2cccc3ccccc23)nnc1SC1CCOC1=O (stereo not drawn)	6	55*	0.4	2.9*	-191	-13
CC1CCN(S(=O)(=O)c2ccc3c(c2)oc(=O)n3CC(=O)N2CCc3ccccc3C2)CC1	-11	30	0.7	0.6	42	.
COC(=O)C1=C(C)NC(=O)/C1=C\c1cc(C)n(-c2cccc(C)c2)c1C	-5	79*	0.2	0.2	84*	.
CCSc1nnc(NC(=O)c2ccccn2)s1	63*	22	0.8	0.8	22	100*
CCn1c(SCc2nc(-c3ccccc3)no2)nnc1-c1cccs1	13	51*	0.5	0.5	52*	.
CCOC(=O)Cn1nnnc1C(CC)N(Cc1ccccc1)Cc1cc2cc(C)ccc2[nH]c1=O (stereo not drawn)	-15	58*	0.4	0.5	54*	.
CC(C)=CC(=O)NCc1c(Cl)cccc1-n1cccc1	-7	10	0.9	0.8	21	.
c1cn(CCCNC2=NCCCCC2)cn1	4	41	0.6	0.9	6	-4
Cc1cc(C(=O)OCC(=O)c2ccc(Br)s2)c(C)o1	-1	46	0.5	0.7	33	20
CC(C)(C)SCCNC(=O)c1ccccc1	5	62*	0.4	0.8	22	.
O=C(COC(=O)c1ccccc1NC(=O)c1ccccc1)c1ccc([N+](=O)[O-])cc1	-4	63*	0.4	0.3	70*	.
CCCc1ccc(OCCNC(=O)CC)cc1	0	56*	0.4	0.7	29	-6
Cc1cc(-n2c(C)cc(C(=O)CSc3nnnn3-c3ccccc3)c2C)no1	-21	43	0.6	0.8	23	47
CN(c1ccccc1)c1nc(N2CCCC2)nc(-n2ccnc2)n1	12	40	0.6	0.6	39	96*
COc1ccc(OC)c(C2=NOC(C(=O)Nc3ccccc3SC)C2)c1 (stereo not drawn)	-9	86*	0.1	1.3	-33	.
Nc1nnc(SCC(=O)N2CCN(c3ccccc3)CC2)n1-c1ccccc1	0	-10	1.1	1.1	-8	2
Clc1ccc2c(NCc3ccco3)ncnc2c1	14	79*	0.2	0.4	55*	.
CCCN1CCN(C(=O)c2cn(CC(C)C)c(=O)c3cc(OC)c(OC)cc23)CC1	8	-6	1.1	0.9	11	1
Cc1ccc(Cn2c(=O)n(Cc3ccco3)c(=O)c3ccccc32)cc1	-2	.	.	.	.	-16
O=C(c1ccccc1)N1CCC(c2nc3c(nnn3Cc3ccco3)c(=O)[nH]2)CC1	-1	14	0.9	0.5	53*	.
COC(=O)c1ccc(-n2cnc(Cl)n2)c(F)c1	4	5	0.9	1	5	.
O=C(CSc1nnc2c(Cl)cc(C(F)(F)F)cn12)Nc1ccc2c(c1)OCO2	-1	30	0.7	0.7	32	-9
CCOC(=O)C1CCCN(C(=O)Nc2ccccc2)C1 (stereo not drawn)	3	43	0.6	0.9	6	.
Cc1cc(Nc2ccc(C)c(C)c2)n2nc(C)nc2n1	1	25	0.7	0.5	52*	-6
COc1ccc(C2C(C#N)=C(N)Oc3c2c(C)nn3-c2ccccc2)cc1Cn1nc(C)c([N+](=O)[O-])c1C (stereo not drawn)	-11	31	0.7	0.2	85*	.
SMILES	E coli WT exp	CYP2C19 inh	CYP2C19 activ	CYP2C9 activ	CYP2C9 inhib	tolC growth inh
Cc1ccc(CSc2sc(C(=O)c3ccccc3)c(N)c2C#N)cc1	-15	31	0.7	0.4	61*	.
CC(=O)c1c(C)n(CCO)c2ccc(O)cc12	6	4	1	1.1	-15	.
CCCCN1C2=C(C(=O)CC(C)(C)C2)C(c2ccccc2)C2=C1c1ccccc1C2=O (stereo not drawn)	-4	-2	1	0.9	8	.
CN(C)c1ccc(C(=O)OCC(=O)Nc2ccc(S(N)(=O)=O)cc2)cc1	3	1	1	0.9	9	-5
C=CCn1c(SCc2c(C)noc2C)nc2ccccc2c1=O	-8	95*	0	0	97*	.
CCS(=O)(=O)N1CCN(c2c(Cl)cccc2[N+](=O)[O-])CC1	-3	52*	0.5	0.6	40	.
CCN(CC)CCCN=Cc1c(O)n(Cc2ccccc2)c(=O)c2ccccc12	5	17	0.8	0.8	22	.
CCOC(=O)CC(=O)Nc1ccc(C(=O)OCC)cc1	-2	27	0.7	0.8	25	-5
COC1CCCCC1Nc1cccc(SC)c1 (stereo not drawn)	1	29	0.7	0.9	9	16
Cn1c(=O)n(CCOc2ccccc2Cl)c2ccccc21	13	96*	0	0.1	86*	20
CN1CCN(c2nc3ccccc3nc2C(C#N)C(=O)OC2CCCCC2)CC1 (stereo not drawn)	9	13	0.9	0.9	9	58
COc1cc(NC(=O)CSc2ccc3c(c2)OCCO3)cc(OC)c1OC	-5	26	0.7	0.8	19	.
O=C(CCSc1ccccc1)Nc1ccc(OCc2ccccc2)cc1	-4	-5	1	0.9	6	.
COc1cc2cc(C(=O)O)n(C)c2c(OC)c1OC	-8	-5	1	1	2	-37
CCOc1ccc(NC(=O)N2CCC(n3nnc4cc(C)ccc43)CC2)cc1	0	89*	0.1	0.4	60*	.
CCC(Oc1ccccc1)C(=O)Nc1ccc(S(=O)(=O)Nc2cnc3ccccc3n2)cc1 (stereo not drawn)	8	6	0.9	0.7	29	.
CCN(CC)C(=O)c1sc(NC(=O)Cc2ccc(OC)cc2)c(C#N)c1C	1	78*	0.2	0.2	78*	.
N#Cc1c(NC(=O)CCC(=O)O)sc2c1CCCC2	-4	-11	1.1	0.7	25	1
Cc1cc(/C(O)=C2\C(=O)C(=O)N(CCN(C)C)C2c2ccncc2)ccc1OCc1ccccc1 (stereo not drawn)	.	.	.	.	.	8
CC1=CCC2C(=O)N(c3ccc(C)cc3)C(=O)C2C1 (stereo not drawn)	-2	64*	0.4	0.8	23	.
Cc1ccc(NC(=O)NNC(=O)Cn2nc(-c3ccccc3)c(-c3ccccc3)c(C#N)c2=O)cc1	-8	24	0.8	0.4	57*	.

High-throughput results (PubChem BioAssay)
